The target of test [1] is T1, Leukotriene B4 receptor 1 (Homo sapiens, UniProt Q15722). Put plainly: Binding affinity against Leukotriene B4 receptor on intact differentiated U-937 cells in competitive binding assay with [3H]LTB4. In kind it is cell-based. The gist of the method: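 Differentiated U-937 cells (1.3% DMSO, 3–4 days), washed; 10⁶ intact cells incubated in HBSS with 0.1% ovalbumin and 0.2 nM [³H]LTB₄, 20 min at 0 °C. Nonspecific binding defined with 1 μM unlabeled LTB₄. Filtration then scintillation counting. IC₅₀ converted to Ki by Cheng–Prusoff.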
T1 sequence (Q15722 whole entry): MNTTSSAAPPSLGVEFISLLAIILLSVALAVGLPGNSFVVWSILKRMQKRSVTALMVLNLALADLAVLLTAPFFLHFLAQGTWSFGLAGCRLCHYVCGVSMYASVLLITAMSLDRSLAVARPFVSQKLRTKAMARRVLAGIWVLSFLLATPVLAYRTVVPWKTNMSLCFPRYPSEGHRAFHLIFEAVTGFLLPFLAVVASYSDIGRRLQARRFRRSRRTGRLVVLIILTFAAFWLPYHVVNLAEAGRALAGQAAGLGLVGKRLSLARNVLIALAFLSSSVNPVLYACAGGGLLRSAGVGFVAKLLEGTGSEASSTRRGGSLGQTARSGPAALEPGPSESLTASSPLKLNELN

The test system of test [2] is U-937. In words: Inhibition of [3H]LTB4 binding in whole cells. The note with it: Homo sapiens.
Test [3] concerns U-937. Put plainly: Inhibition of [3H]LTB4 binding in whole cells (U-937). The note with it: Homo sapiens.
Test [4] concerns the target T1, Leukotriene B4 receptor 1. In words: Binding affinity against Leukotriene B4 receptor on U-937 cell membrane preparations in competitive binding assay with [3H]LTB4.

The values below come from ChEMBL document CHEMBL1126875, “Synthesis and LTB4 receptor antagonist activities of the naturally occurring LTB4 receptor antagonist Leucettamine A and related analogues” (J Med Chem, 1993).

Each structure is given as a SMILES string. Bounds are passed on as bounds.

As for `Cn1c(N)nc(Cc2ccccc2)c1Cc1ccccc1`, the Ki (commonly a measure of affinity in units of concentration, obtained from inhibition or displacement) in test [1] came to 19 µM. The IC50 (usually the concentration that gives 50% inhibition) in test [2] was found to be 30 µM.

On to `Cn1c(N)nc(Cc2ccc(CCCCO)cc2)c1Cc1ccccc1`, for which the Ki in test [1] was determined as 2.4 µM. Further, the IC50 in test [2] worked out at 3.8 µM.

For the compound `Cn1cc(Cc2ccccc2)nc1N`, the IC50 in test [2] is more than 100 µM.

In the case of `CCCCCCn1c(N)nc(Cc2ccccc2)c1Cc1ccccc1`, in test [3], the IC50 is more than 100 µM.

`COc1cccc(Cc2nc(N)n(C)c2Cc2ccccc2)c1` showed a Ki in test [1] of 27 µM. In test [2], this compound came in with an IC50 of 40 µM.

With `Nc1nc(Cc2ccccc2)c(Cc2ccccc2)[nH]1`, the Ki in test [1] was found to be 9 µM. Also, the IC50 in test [2] turned out to be 13 µM.

`Cc1[nH]c(N)nc1Cc1ccccc1`: the IC50 in test [2] is more than 100 µM.

For `COc1ccc(/C=C/CCCCOc2ccc(C(=O)c3cccc(C(=O)O)c3)cc2CCC(=O)O)cc1`, the affinity in test [4] corresponds to a Ki of 0.36 µM.

`Cn1c(N)nc(Cc2ccc3c(c2)OCO3)c1Cc1ccc2c(c1)OCO2` [LEUCETTAMINE A] displayed a Ki in test [1] of 3.5 µM. This compound registered an IC50 in test [2] of 5.2 µM.
